According to ChEMBL document CHEMBL3286151, “Biological activities of novel pyrazolyl hydroxamic acid derivatives against human lung cancer cell line A549” (Eur J Med Chem, 2014):
Activity calls are given as the source filed them. The calls are words filed in the database; no cut-off is given here.

Columns and labels:
A549 [1] = assay: Cytotoxicity against human A549 cells assessed as growth inhibition at 1 to 10 uM after 48 hrs by sulforhodamine B assay relative to control; format: functional
How it was run: (§1)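 A549 cells seeded 24 h in RPMI-1640 with 10% bovine calf serum, then exposed in 1% serum medium to 1, 5 and 10 µM for 24 h and 48 h. 0.1% DMSO served as control and 5-FU as positive control. Viability by SRB staining, absorbance 540 nm, calculated relative to DMSO control. Mean ± SEM, n = 3, Student's t-test.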

A549 [2] = assay: Induction of apoptosis in human A549 cells assessed as appearance of apoptotic bodies at 10 uM after 48 hrs by Hoechst 33258 staining-based fluorescence microscopic analysis; format: functional, cell-based
How it was run: (§2)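 A549 cells seeded 24 h, then treated at 10 µM for 48 h in 1% serum RPMI-1640 against a 0.1% DMSO control. Fixed in 4% paraformaldehyde for 10 min at room temperature and stained with Hoechst 33258 (2 µg/mL) for 20 min. Nuclear morphology was scored by fluorescence microscopy at 200×.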

A549 [3] = assay: Induction of apoptosis in human A549 cells assessed as chromatin condensation at 10 uM after 48 hrs by Hoechst 33258 staining-based fluorescence microscopic analysis; format: functional, cell-based; how it was run: as §2
A549 [4] = assay: Induction of autophagy in human A549 cells assessed as accumulation of acidic vesicles at 10 uM after 48 hrs by acridine orange staining-based fluorescence microscopic analysis; format: functional, cell-based
How it was run: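 Acidic vesicles in A549 cells after 10 µM exposure for 48 h. Cells stained with acridine orange (100 µg/mL) for 1 min at room temperature, then imaged by fluorescence microscopy at 200×.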

A549 [5] = assay: Induction of necrosis in human A549 cells at 10 uM after 48 hrs by LDH assay; format: functional, cell-based
How it was run: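 Necrosis read-out: A549 cells exposed to 10 µM or 0.1% DMSO control for 48 h. Culture medium was collected and LDH activity measured with a commercial kit. Mean ± SEM, n = 3, Student's t-test.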

A549 [6] = assay: Induction of apoptosis in human A549 cells assessed as nuclear fragmentation at 10 uM after 48 hrs by Hoechst 33258 staining-based fluorescence microscopic analysis; format: functional, cell-based; how it was run: as §2
A549 [7] = assay: Cytotoxicity against human A549 cells assessed as growth inhibition at 1 to 10 uM by sulforhodamine B assay; format: functional, cell-based; conditions: TDE = time-dependent effect; how it was run: as §1
A549 [8] = assay: Cytotoxicity against human A549 cells assessed as growth inhibition after 24 to 48 hrs by sulforhodamine B assay; format: functional, cell-based; how it was run: as §1
A549 [9] = assay: Induction of autophagosome formation in human A549 cells assessed as LC3-2 to LC3-1 ratio at 5 to 10 uM after 24 hrs by Western blotting analysis; format: functional, cell-based
A549 [10] = assay: Cell cycle arrest in human A549 cells assessed as accumulation at G2 phase at 10 uM after 48 hrs by propidium iodide staining-based flow cytometric analysis (reference value: 10.32%); format: functional
A549 [11] = assay: Cell cycle arrest in human A549 cells assessed as accumulation at S phase at 10 uM after 48 hrs by propidium iodide staining-based flow cytometric analysis (reference value: 35.18%); format: functional
A549 [12] = assay: Cell cycle arrest in human A549 cells assessed as accumulation at G2/G1 phase at 10 uM after 48 hrs by propidium iodide staining-based flow cytometric analysis (reference value: 1.91%); format: functional
A549 [13] = assay: Induction of autophagosome formation in human A549 cells assessed as conversion of LC3-1 to LC3-2 at 5 to 10 uM after 24 hrs by Western blotting analysis; format: functional, cell-based
A549 [14] = assay: Induction of autophagosome formation in human A549 cells assessed as increase in LC3-2 protein level at 5 to 10 uM after 24 hrs by Western blotting analysis; format: functional, cell-based
A549 [15] = assay: Induction of autophagic flux in human A549 cells assessed as decrease in p62 protein level at 5 to 10 uM after 24 hrs by Western blotting analysis; format: functional, cell-based
A549 [16] = assay: Cell cycle arrest in human A549 cells assessed as accumulation at G1 phase at 10 uM after 48 hrs by propidium iodide staining-based flow cytometric analysis (reference value: 54.5%); format: functional

| SMILES | growth inhibition (GI) (A549 [1]) | Activity (A549 [2]) | Activity (A549 [3]) | Activity (A549 [4]) | Activity (A549 [5]) | Activity (A549 [6]) | growth inhibition (GI) (A549 [7]) | IC50 (A549 [8]) [µM] | growth inhibition (GI) (A549 [8]) | Activity (A549 [9]) | Activity (A549 [10]) [%] | Activity (A549 [11]) [%] | Activity (A549 [12]) [%] | Activity (A549 [13]) | Activity (A549 [14]) | Activity (A549 [15]) | Activity (A549 [16]) [%] |
| --- | --- | --- | --- | --- | --- | --- | --- | --- | --- | --- | --- | --- | --- | --- | --- | --- | --- |
| COc1ccc(-c2cc(C(=O)NO)n(Cc3ccc(C(C)(C)C)cc3)n2)cc1 | <=70% | inactive | inactive | Active | Active | inactive | tde | 2.56 | Dose-dependent effect | – | – | – | – | – | – | – | – |
| O=C(NO)c1cc(-c2ccc(Cl)cc2)nn1Cc1ccc([N+](=O)[O-])cc1 | – | inactive | inactive | Active | inactive | inactive | tde | 7.78 | Dose-dependent effect | – | – | – | – | – | – | – | – |
| CC(C)(C)c1ccc(Cn2nc(-c3ccc(Cl)cc3)cc2C(=O)NO)cc1 | <=70% | inactive | inactive | Active | inactive | inactive | tde | 1.82 | Dose-dependent effect | Active | 0 | 21.27 | 1.96 | Active | Active | Active | 78.73 |
| O=C(NO)c1cc(-c2ccc(Cl)cc2)nn1Cc1ccccc1 | – | inactive | inactive | Active | inactive | inactive | tde | 4.44 | Dose-dependent effect | – | – | – | – | – | – | – | – |
| COc1ccc(-c2cc(C(=O)NO)n(Cc3ccccc3)n2)cc1 | – | inactive | inactive | Active | inactive | inactive | tde | 6.77 | Dose-dependent effect | – | – | – | – | – | – | – | – |
| CC(C)(C)c1ccc(Cn2nc(-c3ccccc3)cc2C(=O)NO)cc1 | <=70% | inactive | inactive | Active | inactive | inactive | tde | 1.72 | Dose-dependent effect | Active | 2.32 | 24.87 | 1.8 | Active | Active | Active | 72.8 |
| O=C(NO)c1cc(-c2ccccc2)nn1Cc1ccccc1 | – | inactive | inactive | Active | inactive | inactive | tde | 5.6 | Dose-dependent effect | – | – | – | – | – | – | – | – |
| O=C(NO)c1cc(-c2ccccc2)nn1Cc1ccc([N+](=O)[O-])cc1 | – | inactive | inactive | Active | inactive | inactive | tde | 6 | Dose-dependent effect | – | – | – | – | – | – | – | – |
| COc1ccc(-c2cc(C(=O)NO)n(Cc3ccc(Cl)nc3)n2)cc1 | – | inactive | inactive | Active | Active | inactive | tde | 8.56 | Dose-dependent effect | – | – | – | – | – | – | – | – |
| O=c1[nH]cc(F)c(=O)[nH]1 [FLUOROURACIL] | – | – | – | – | – | – | – | 1.65 | – | – | – | – | – | – | – | – | – |
| O=C(NO)c1cc(-c2ccc(Cl)cc2)nn1Cc1ccc(Cl)nc1 | <=70% | inactive | inactive | Active | inactive | inactive | tde | 4.21 | Dose-dependent effect | Active | 0 | 28.09 | 1.84 | Active | Active | Active | 71.91 |
| O=C(NO)c1cc(-c2ccccc2)nn1Cc1ccc(Cl)nc1 | – | inactive | inactive | Active | inactive | inactive | tde | 8.5 | Dose-dependent effect | – | – | – | – | – | – | – | – |
| COc1ccc(-c2cc(C(=O)NO)n(Cc3ccc([N+](=O)[O-])cc3)n2)cc1 | – | inactive | inactive | Active | inactive | inactive | tde | 7.11 | Dose-dependent effect | – | – | – | – | – | – | – | – |
